Laboratory results: ChEMBL document CHEMBL6092177, “Applying molecular hybridization to design a new class of pyrazolo[3,4-d]pyrimidines as Src inhibitors active in hepatocellular carcinoma” (Eur J Med Chem, 2024)
Values after ≈ are worked out from the molar mass of the structure shown.

Test system: Huh-7
Assay: Antiproliferative activity against human Huh-7 cells assessed as cell growth inhibition measured at 72 hrs by MTT assay
Conditions: Huh-7, 72 h

Compound | IC50
Cn1ncc2c(Nc3ncc(C(=O)Nc4cc(O)ccc4Br)s3)nc(SCCN3CCOCC3)nc21 | 7.21 µM
Cn1ncc2c(Nc3ncc(C(=O)Nc4ccccc4)s3)nc(SCCN3CCOCC3)nc21 | 14 µM
O=C(Nc1cccc(O)c1)c1cnc(Nc2ncnc3c2cnn3CC(Cl)c2ccccc2)s1 (stereo not drawn) | 11.1 µM

Test system: HepG2
Assay: Antiproliferative activity against human HepG2 cells assessed as cell growth inhibition measured at 72 hrs by MTT assay
Conditions: HepG2, 72 h

Compound | IC50
Cn1ncc2c(Nc3ncc(C(=O)Nc4cccc(O)c4)s3)nc(SCCN3CCOCC3)nc21 | > 50 µM
Cn1ncc2c(Nc3ncc(C(=O)Nc4cc(O)ccc4Br)s3)nc(SCCN3CCOCC3)nc21 | 1.55 µM
Cn1ncc2c(Nc3ncc(C(=O)Nc4ccccc4)s3)nc(SCCN3CCOCC3)nc21 | 7.9 µM
O=C(Nc1cccc(O)c1)c1cnc(Nc2ncnc3c2cnn3CC(Cl)c2ccccc2)s1 (stereo not drawn) | 3.19 µM

Test system: not listed separately
Assay: Apparent permeability of compound in PBS buffer at pH 7.4 incubated for 4 hrs by LC-UV-MS analysis
Format: ADME
Conditions: not told
How it was run: (§1)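 PAMPA: DMSO stock diluted 1:1 with 10 mM PBS pH 7.4 as donor, through filter coated with 1% phosphatidylcholine in dodecane. Acceptor DMSO/PBS 1:1; incubated at rt for 4 h with gentle shaking. Both compartments quantified by LC-UV-MS to give Papp and % membrane retention; three independent experiments in triplicate.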

Compound | Papp at 4 h
Cn1ncc2c(Nc3ncc(C(=O)Nc4cccc(O)c4)s3)nc(SCCN3CCOCC3)nc21 | 0.1 ×10⁻⁶ cm/s
Cn1ncc2c(Nc3ncc(C(=O)Nc4cc(O)ccc4Br)s3)nc(SCCN3CCOCC3)nc21 | < 0.1 ×10⁻⁶ cm/s
Cn1ncc2c(Nc3ncc(C(=O)Nc4ccccc4)s3)nc(SCCN3CCOCC3)nc21 | 1.61 ×10⁻⁶ cm/s
O=C(Nc1cccc(O)c1)c1cnc(Nc2ncnc3c2cnn3CC(Cl)c2ccccc2)s1 (stereo not drawn) | 0.14 ×10⁻⁶ cm/s

Test system: not listed separately
Assay: Stability in human plasma measured after 24 hrs by UV-LC/MS analysis
Format: ADME, cell-free
Conditions: read-out: Stability

Compound | remaining at 24 h
Cn1ncc2c(Nc3ncc(C(=O)Nc4cc(O)ccc4Br)s3)nc(SCCN3CCOCC3)nc21 | 99.5%
Cn1ncc2c(Nc3ncc(C(=O)Nc4ccccc4)s3)nc(SCCN3CCOCC3)nc21 | 98.3%
O=C(Nc1cccc(O)c1)c1cnc(Nc2ncnc3c2cnn3CC(Cl)c2ccccc2)s1 (stereo not drawn) | > 100%

Test system: not listed separately
Assay: Stability in human plasma assessed as half life measured up to 24 hrs by UV-LC/MS analysis
Format: ADME, cell-free
Conditions: not given

Compound | half-life
Cn1ncc2c(Nc3ncc(C(=O)Nc4ccccc4)s3)nc(SCCN3CCOCC3)nc21 | > 24 h

Test system: Huh-7
Assay: Antiproliferative activity against human Huh-7 cells assessed as cell growth inhibition measured at 48 hrs by MTT assay
Conditions: Huh-7, 48 h

Compound | IC50
Cn1ncc2c(Nc3ncc(C(=O)Nc4cc(O)ccc4Br)s3)nc(SCCN3CCOCC3)nc21 | 13.7 µM
Cn1ncc2c(Nc3ncc(C(=O)Nc4ccccc4)s3)nc(SCCN3CCOCC3)nc21 | 33.5 µM
O=C(Nc1cccc(O)c1)c1cnc(Nc2ncnc3c2cnn3CC(Cl)c2ccccc2)s1 (stereo not drawn) | 22 µM

Test system: HepG2
Assay: Antiproliferative activity against human HepG2 cells assessed as cell growth inhibition measured at 24 hrs by MTT assay
Conditions: HepG2, 24 h

Compound | IC50
Cn1ncc2c(Nc3ncc(C(=O)Nc4cccc(O)c4)s3)nc(SCCN3CCOCC3)nc21 | > 50 µM
Cn1ncc2c(Nc3ncc(C(=O)Nc4cc(O)ccc4Br)s3)nc(SCCN3CCOCC3)nc21 | 12 µM
O=C(Nc1cccc(O)c1)c1cnc(Nc2ncnc3c2cnn3CC(Cl)c2ccccc2)s1 (stereo not drawn) | 87.1 µM

Test system: Huh-7
Assay: Antiproliferative activity against human Huh-7 cells assessed as cell growth inhibition measured at 24 hrs by MTT assay
Conditions: Huh-7, 24 h

Compound | IC50
Cn1ncc2c(Nc3ncc(C(=O)Nc4cc(O)ccc4Br)s3)nc(SCCN3CCOCC3)nc21 | 26.5 µM
Cn1ncc2c(Nc3ncc(C(=O)Nc4ccccc4)s3)nc(SCCN3CCOCC3)nc21 | 67.6 µM

Test system: not listed separately
Assay: Metabolic stability in human liver microsome measured after 1 hr in presence of NADPH by UV/LC-MS analysis
Format: ADME
Conditions: liver microsomes, read-out: Stability
How it was run: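 Compound incubated with HLM (0.2 mg/mL) and NADPH (in 48 mM MgCl2) in 10 mM PBS pH 7.4 at 37 °C for 60 min with shaking. Stopped with cold ACN, centrifuged, dried under N2 and quantified by UV/LC-MS for % unmetabolized.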

Compound | remaining at 1 h
Cn1ncc2c(Nc3ncc(C(=O)Nc4cccc(O)c4)s3)nc(SCCN3CCOCC3)nc21 | 99.4%
Cn1ncc2c(Nc3ncc(C(=O)Nc4cc(O)ccc4Br)s3)nc(SCCN3CCOCC3)nc21 | > 100%
Cn1ncc2c(Nc3ncc(C(=O)Nc4ccccc4)s3)nc(SCCN3CCOCC3)nc21 | 99.8%
O=C(Nc1cccc(O)c1)c1cnc(Nc2ncnc3c2cnn3CC(Cl)c2ccccc2)s1 (stereo not drawn) | > 100%

Test system: HepG2
Assay: Antiproliferative activity against human HepG2 cells assessed as cell growth inhibition measured at 48 hrs by MTT assay
Conditions: HepG2, 48 h

Compound | IC50
Cn1ncc2c(Nc3ncc(C(=O)Nc4cccc(O)c4)s3)nc(SCCN3CCOCC3)nc21 | > 50 µM
Cn1ncc2c(Nc3ncc(C(=O)Nc4cc(O)ccc4Br)s3)nc(SCCN3CCOCC3)nc21 | 7.31 µM
O=C(Nc1cccc(O)c1)c1cnc(Nc2ncnc3c2cnn3CC(Cl)c2ccccc2)s1 (stereo not drawn) | 5.06 µM

Test system: not listed separately
Assay: Permeability of the compound in PBS buffer at pH 7.4 assessed as membrane retention rate by PAMPA method
Format: ADME
Conditions: not given
How it was run: as §1

Compound | membrane retention
Cn1ncc2c(Nc3ncc(C(=O)Nc4cccc(O)c4)s3)nc(SCCN3CCOCC3)nc21 | 3.1%
Cn1ncc2c(Nc3ncc(C(=O)Nc4cc(O)ccc4Br)s3)nc(SCCN3CCOCC3)nc21 | 0.51%
Cn1ncc2c(Nc3ncc(C(=O)Nc4ccccc4)s3)nc(SCCN3CCOCC3)nc21 | 16.49%
O=C(Nc1cccc(O)c1)c1cnc(Nc2ncnc3c2cnn3CC(Cl)c2ccccc2)s1 (stereo not drawn) | 6.1%

Test system: not listed separately
Assay: Thermodynamic solubility of compound by LC-MS/MS analysis
Format: physicochemical
Conditions: read-out: Therm_solubility
How it was run: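 Thermodynamic solubility: solubilized compound quantified in triplicate by LC-MS/MS on a C18 column with water/ACN gradient, both with 0.1% formic acid. Calibration from DMSO standards 0.1–100 µM; LoQ below 0.01 µM.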

Compound | solubility thermodynamic
Cn1ncc2c(Nc3ncc(C(=O)Nc4cccc(O)c4)s3)nc(SCCN3CCOCC3)nc21 | 0.03 µg/mL (≈ 0.0585 µM)
Cn1ncc2c(Nc3ncc(C(=O)Nc4cc(O)ccc4Br)s3)nc(SCCN3CCOCC3)nc21 | < 0.01 µg/mL
Cn1ncc2c(Nc3ncc(C(=O)Nc4ccccc4)s3)nc(SCCN3CCOCC3)nc21 | < 0.01 µg/mL
O=C(Nc1cccc(O)c1)c1cnc(Nc2ncnc3c2cnn3CC(Cl)c2ccccc2)s1 (stereo not drawn) | < 0.01 µg/mL
